# Measured values: ChEMBL document CHEMBL5724801, “EUbOPEN Chemogenomics Library - Multiplex” (2024)
# Where “and” joins values, the source holds several entries; their conditions need not be identical. Identical values can stand only once.
# Tested on: U2OS
# Assay: Multiplex assay against U2OS
# Format: toxicity, cell-based
# Conditions: human
# How it was run: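 Per cents of healthy-nucleus cells form the tubulin, mitochondrial-mass and membrane-permeability phenotype values. Live cells were stained at seeding with Hoechst33342, BioTracker Green Microtubule Cytoskeleton Dye, MitoTracker Red and Annexin V Alexa Fluor 680. After compound addition they were imaged on a CQ1 microscope at 37°C and 5% CO2, and CellPathfinder machine-learning gating split them into Hoechst high-intensity objects or normal cells, normal cells into healthy, pyknosed or fragmented nuclei, and pyknosed cells into mitotic or apoptotic.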
# [1] = 12 h, 1 µM, compound concentration 1 uM
# [2] = 12 h, 10 µM, compound concentration 10 uM
# [3] = 24 h, 1 µM, compound concentration 1 uM
# [4] = 24 h, 10 µM, compound concentration 10 uM
# [5] = 48 h, 1 µM, compound concentration 1 uM
# [6] = 48 h, 10 µM, compound concentration 10 uM
smiles,measurement,setting,value
CN(C)Cc1cccc(NC(=C2C(=O)Nc3cc(C(N)=O)ccc32)c2ccccc2)c1,Population Apoptotic (%),[1],37.78% and 38.1%
same,Population Fragmented Nuclei (%),[1],1.29% and 3.85%
same,Population Healthy Nuclei (%),[1],87.11% and 82.69%
same,Population Hoechst High Intensity Objects (%),[1],0%
same,Population Membrane Permeable-Phenotype (%),[1],1.78% and 2.33%
same,Population Mitochondria Different-Phenotype (%),[1],0.59% and 5.43%
same,Population Mitotic Cells (%),[1],62.22% and 61.9%
same,Population Normal (%),[1],100%
same,Population Pyknosed Nuclei (%),[1],11.6% and 13.46%
same,Population Tubulin-Different-Phenotype (%),[1],1.18% and 0%
same,Total Cell Count,[1],388 and 156
same,Population Apoptotic (%),[2],35.71% and 43.75%
same,Population Healthy Nuclei (%),[2],86.17% and 71.36%
same,Population Hoechst High Intensity Objects (%),[2],0%
same,Population Membrane Permeable-Phenotype (%),[2],3.66% and 11.27%
same,Population Mitotic Cells (%),[2],64.29% and 56.25%
same,Population Normal (%),[2],100%
same,Population Pyknosed Nuclei (%),[2],10.19% and 8.04%
same,Population Tubulin-Different-Phenotype (%),[2],6.48% and 4.93%
same,Total Cell Count,[2],412 and 199
same,Population Apoptotic (%),[3],42% and 39.29%
same,Population Fragmented Nuclei (%),[3],1.87% and 0.52%
same,Population Healthy Nuclei (%),[3],88.81% and 84.97%
same,Population Hoechst High Intensity Objects (%),[3],0%
same,Population Membrane Permeable-Phenotype (%),[3],1.89% and 4.27%
same,Population Mitochondria Different-Phenotype (%),[3],0.42% and 6.1%
same,Population Mitotic Cells (%),[3],58% and 60.71%
same,Population Normal (%),[3],100%
same,Population Pyknosed Nuclei (%),[3],9.33% and 14.51%
same,Population Tubulin-Different-Phenotype (%),[3],1.47% and 0.61%
same,Total Cell Count,[3],536 and 193
same,Population Apoptotic (%),[4],50.75% and 51.72%
same,Population Healthy Nuclei (%),[4],82.77% and 70.62%
same,Population Hoechst High Intensity Objects (%),[4],0%
same,Population Membrane Permeable-Phenotype (%),[4],2.06% and 8.72%
same,Population Mitotic Cells (%),[4],49.25% and 48.28%
same,Population Normal (%),[4],100%
same,Population Pyknosed Nuclei (%),[4],14.26% and 13.74%
same,Population Tubulin-Different-Phenotype (%),[4],4.88% and 2.68%
same,Total Cell Count,[4],470 and 211
same,Population Apoptotic (%),[5],48.91% and 34.38%
same,Population Fragmented Nuclei (%),[5],3.29% and 3.37%
same,Population Healthy Nuclei (%),[5],86.93% and 86.81%
same,Population Hoechst High Intensity Objects (%),[5],0.11% and 0%
same,Population Membrane Permeable-Phenotype (%),[5],1.34% and 2.47%
same,Population Mitochondria Different-Phenotype (%),[5],0.37% and 3.53%
same,Population Mitotic Cells (%),[5],51.09% and 65.62%
same,Population Normal (%),[5],99.89% and 100%
same,Population Pyknosed Nuclei (%),[5],9.78% and 9.82%
same,Population Tubulin-Different-Phenotype (%),[5],1.1% and 0.71%
same,Total Cell Count,[5],942 and 326
same,Population Apoptotic (%),[6],57.52% and 51.28%
same,Population Healthy Nuclei (%),[6],81.24% and 71.84%
same,Population Hoechst High Intensity Objects (%),[6],0%
same,Population Membrane Permeable-Phenotype (%),[6],3.41% and 6.53%
same,Population Mitochondria Different-Phenotype (%),[6],0.33% and 7.54%
same,Population Mitotic Cells (%),[6],42.48% and 48.72%
same,Population Normal (%),[6],100%
same,Population Pyknosed Nuclei (%),[6],14.93% and 14.08%
same,Population Tubulin-Different-Phenotype (%),[6],4.88% and 7.04%
same,Total Cell Count,[6],757 and 277
